{"source": "paper PMC5730275", "about": "(Chemical communications (Cambridge, England), 2017)", "key": {"[1]": {"target": "purified human recombinant NAPE-PLD (Homo sapiens, UniProt Q6IQ20)", "sequence (Q6IQ20 whole entry)": "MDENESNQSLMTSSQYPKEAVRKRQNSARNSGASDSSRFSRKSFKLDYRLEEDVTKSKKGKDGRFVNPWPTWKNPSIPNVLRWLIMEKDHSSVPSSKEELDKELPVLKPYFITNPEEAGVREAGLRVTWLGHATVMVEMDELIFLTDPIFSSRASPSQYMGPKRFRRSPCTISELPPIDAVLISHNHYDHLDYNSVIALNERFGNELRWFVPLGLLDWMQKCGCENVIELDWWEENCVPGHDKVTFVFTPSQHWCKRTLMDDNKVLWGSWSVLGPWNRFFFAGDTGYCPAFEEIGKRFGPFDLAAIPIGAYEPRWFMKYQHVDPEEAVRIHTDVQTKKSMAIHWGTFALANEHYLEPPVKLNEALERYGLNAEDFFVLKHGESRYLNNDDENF", "test": "Inhibition of purified human recombinant NAPE-PLD", "format": "biochemical", "summary_of_the_method": "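Purified recombinant human NAPE-PLD. Michaelis-Menten kinetics and activity time-course were run with vehicle (1% DMSO) or test compound at 50 or 100 μM. Reversibility was tested by rapid dilution after preincubating the enzyme with vehicle (1% DMSO) or test compound (100 μM).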"}, "Q320A NAPE-PLD mutant": {"target": "T1, Q320A NAPE-PLD mutant (Homo sapiens, UniProt Q6IQ20, Q320A)", "T1 sequence (Q6IQ20 1-393 Q320A)": "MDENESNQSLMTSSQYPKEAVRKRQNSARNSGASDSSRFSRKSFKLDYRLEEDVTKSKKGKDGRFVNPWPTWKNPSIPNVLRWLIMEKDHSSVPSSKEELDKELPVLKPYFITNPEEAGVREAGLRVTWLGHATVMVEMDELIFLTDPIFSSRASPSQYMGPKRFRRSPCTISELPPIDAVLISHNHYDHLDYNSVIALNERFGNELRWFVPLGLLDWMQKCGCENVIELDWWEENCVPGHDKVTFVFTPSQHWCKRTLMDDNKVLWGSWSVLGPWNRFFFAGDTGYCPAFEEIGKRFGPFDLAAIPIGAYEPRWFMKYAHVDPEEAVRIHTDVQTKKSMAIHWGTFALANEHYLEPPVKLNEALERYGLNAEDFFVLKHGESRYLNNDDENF", "test": "Inhibition of Q320A NAPE-PLD mutant", "format": "biochemical"}, "Q320S NAPE-PLD": {"target": "T2, Q320S NAPE-PLD (Homo sapiens, UniProt Q6IQ20, Q320S)", "T2 sequence (Q6IQ20 1-393 Q320S)": "T1 sequence (Q6IQ20 1-393 Q320A) with A320S", "test": "Inhibition of Q320S NAPE-PLD mutant", "format": "biochemical"}, "[2]": {"target": "T3, NAPE-PLD mutant Q158S/Y159S (Homo sapiens, UniProt Q6IQ20, Q158S/Y159S)", "T3 sequence (Q6IQ20 1-393 Q158S/Y159S)": "T1 sequence (Q6IQ20 1-393 Q320A) with Q158S, Y159S, A320Q", "test": "Inhibition of double NAPE-PLD mutant Q158S/Y159S", "format": "biochemical", "settings": "mutant unable to bind bile acids"}, "[3]": {"target": "carbonic anhydrase (CA) II (Homo sapiens, UniProt P00918)", "test": "Selectivity: zinc-dependent enzyme carbonic anhydrase II", "format": "biochemical", "settings": "50 μM"}, "neutral endopeptidase": {"target": "neutral endopeptidase (Homo sapiens, UniProt P08473)", "sequence (P08473 whole entry, species assumed)": "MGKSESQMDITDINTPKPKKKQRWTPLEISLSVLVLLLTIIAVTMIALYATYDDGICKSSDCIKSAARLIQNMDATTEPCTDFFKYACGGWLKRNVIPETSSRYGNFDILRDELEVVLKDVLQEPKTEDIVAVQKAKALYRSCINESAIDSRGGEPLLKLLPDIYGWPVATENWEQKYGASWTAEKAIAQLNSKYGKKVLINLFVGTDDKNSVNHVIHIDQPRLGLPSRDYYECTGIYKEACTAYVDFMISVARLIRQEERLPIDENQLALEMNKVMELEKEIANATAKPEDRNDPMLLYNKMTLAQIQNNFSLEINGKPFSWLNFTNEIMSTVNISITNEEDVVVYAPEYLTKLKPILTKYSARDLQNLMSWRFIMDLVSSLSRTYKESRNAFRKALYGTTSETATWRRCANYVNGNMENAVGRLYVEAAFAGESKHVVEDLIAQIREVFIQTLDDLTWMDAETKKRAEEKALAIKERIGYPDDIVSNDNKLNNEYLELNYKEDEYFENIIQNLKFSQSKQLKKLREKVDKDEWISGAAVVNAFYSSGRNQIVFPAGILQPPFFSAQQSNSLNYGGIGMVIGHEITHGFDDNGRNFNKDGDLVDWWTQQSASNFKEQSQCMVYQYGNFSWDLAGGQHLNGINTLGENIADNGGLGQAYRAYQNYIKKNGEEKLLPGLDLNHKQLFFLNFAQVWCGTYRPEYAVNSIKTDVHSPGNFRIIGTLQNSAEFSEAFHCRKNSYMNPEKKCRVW", "test": "Selectivity: zinc-dependent enzyme neutral endopeptidase", "format": "biochemical", "settings": "50 μM"}, "[4]": {"target": "angiotensin-converting enzyme (ACE) (Homo sapiens, UniProt P12821)", "sequence (P12821 30-1306, species assumed)": "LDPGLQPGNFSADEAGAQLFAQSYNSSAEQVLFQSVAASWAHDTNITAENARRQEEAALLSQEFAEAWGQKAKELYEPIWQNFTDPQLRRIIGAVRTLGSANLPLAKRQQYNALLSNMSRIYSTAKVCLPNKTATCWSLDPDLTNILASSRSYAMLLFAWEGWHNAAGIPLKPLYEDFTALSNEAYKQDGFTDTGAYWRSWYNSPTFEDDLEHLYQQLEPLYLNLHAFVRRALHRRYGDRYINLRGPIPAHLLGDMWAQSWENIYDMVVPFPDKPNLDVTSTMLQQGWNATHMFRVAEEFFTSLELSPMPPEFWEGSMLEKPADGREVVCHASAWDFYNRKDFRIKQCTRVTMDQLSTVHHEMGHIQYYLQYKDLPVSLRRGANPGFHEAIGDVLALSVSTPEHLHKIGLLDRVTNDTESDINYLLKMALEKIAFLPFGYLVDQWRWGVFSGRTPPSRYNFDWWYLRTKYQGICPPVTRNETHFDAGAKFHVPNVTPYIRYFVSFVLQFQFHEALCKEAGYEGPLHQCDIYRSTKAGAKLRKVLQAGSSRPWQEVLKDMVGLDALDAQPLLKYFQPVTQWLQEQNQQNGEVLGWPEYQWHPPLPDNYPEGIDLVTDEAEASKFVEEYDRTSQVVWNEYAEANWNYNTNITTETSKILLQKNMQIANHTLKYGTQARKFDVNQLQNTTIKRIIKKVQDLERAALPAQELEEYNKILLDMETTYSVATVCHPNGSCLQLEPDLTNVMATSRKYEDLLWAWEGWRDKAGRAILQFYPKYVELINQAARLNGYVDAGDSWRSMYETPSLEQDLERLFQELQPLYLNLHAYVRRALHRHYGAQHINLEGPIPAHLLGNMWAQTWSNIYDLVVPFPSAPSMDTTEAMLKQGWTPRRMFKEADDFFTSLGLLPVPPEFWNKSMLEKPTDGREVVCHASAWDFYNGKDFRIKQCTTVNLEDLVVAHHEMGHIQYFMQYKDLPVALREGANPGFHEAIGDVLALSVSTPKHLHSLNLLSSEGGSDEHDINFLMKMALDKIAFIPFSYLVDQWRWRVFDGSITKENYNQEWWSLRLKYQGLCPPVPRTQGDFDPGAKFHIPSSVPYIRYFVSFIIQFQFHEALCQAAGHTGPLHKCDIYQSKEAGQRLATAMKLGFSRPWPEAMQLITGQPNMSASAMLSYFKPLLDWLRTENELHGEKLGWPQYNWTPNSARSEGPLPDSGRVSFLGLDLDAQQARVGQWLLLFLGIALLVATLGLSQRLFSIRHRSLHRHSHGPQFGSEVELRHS", "test": "Selectivity: zinc-dependent enzyme ACE", "format": "biochemical", "settings": "50 μM"}, "[5]": {"test_system": "isofunctional, but zinc-independent enzyme activities present in cytosolic and microsomal fractions of mouse brain or small intestine", "test": "Isofunctional zinc-independent enzyme activities in mouse tissue fractions", "format": "biochemical", "settings": "300 μM"}, "[6]": {"target": "T4, human fatty acid amide hydrolase (FAAH)-1 (Homo sapiens, UniProt O00519)", "T4 sequence (O00519 1-579)": "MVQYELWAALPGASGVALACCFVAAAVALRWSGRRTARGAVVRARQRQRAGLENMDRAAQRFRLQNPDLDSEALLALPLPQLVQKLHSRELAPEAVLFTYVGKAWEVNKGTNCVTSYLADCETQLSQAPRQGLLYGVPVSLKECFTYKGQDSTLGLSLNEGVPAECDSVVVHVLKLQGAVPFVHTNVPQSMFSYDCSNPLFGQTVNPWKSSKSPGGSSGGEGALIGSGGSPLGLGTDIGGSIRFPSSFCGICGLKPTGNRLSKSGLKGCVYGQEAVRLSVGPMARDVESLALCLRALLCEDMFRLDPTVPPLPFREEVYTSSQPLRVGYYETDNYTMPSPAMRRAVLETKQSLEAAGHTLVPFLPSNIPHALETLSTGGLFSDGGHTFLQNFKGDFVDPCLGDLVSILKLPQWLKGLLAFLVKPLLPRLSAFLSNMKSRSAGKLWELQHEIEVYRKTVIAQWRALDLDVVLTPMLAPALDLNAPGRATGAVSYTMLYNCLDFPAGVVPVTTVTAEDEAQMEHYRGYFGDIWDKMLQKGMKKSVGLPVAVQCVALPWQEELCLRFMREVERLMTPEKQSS", "test": "Selectivity: FAAH-1 activity", "format": "biochemical", "settings": "300 μM"}, "[7]": {"target": "T5, human N-acylethanolamine acid amidase (NAAA) (Homo sapiens, UniProt Q02083)", "T5 sequence (Q02083 29-359)": "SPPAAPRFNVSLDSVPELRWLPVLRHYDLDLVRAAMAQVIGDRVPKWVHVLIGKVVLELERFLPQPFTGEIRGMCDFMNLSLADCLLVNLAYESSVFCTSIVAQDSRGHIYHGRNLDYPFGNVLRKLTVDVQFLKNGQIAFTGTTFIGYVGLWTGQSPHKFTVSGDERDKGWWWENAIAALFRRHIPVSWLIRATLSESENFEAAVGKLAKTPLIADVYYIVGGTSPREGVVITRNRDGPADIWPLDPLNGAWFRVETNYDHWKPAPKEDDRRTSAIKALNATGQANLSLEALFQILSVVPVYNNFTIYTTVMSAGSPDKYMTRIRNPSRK", "test": "Selectivity: NAAA activity", "format": "biochemical", "settings": "300 μM"}, "Human HEK-293 cells": {"test_system": "Human HEK-293 cells", "test": "NAPE and FAE levels in intact HEK-293 cells by LC-MS", "format": "cell-based", "settings": "50 μM, 4 hours", "summary_of_the_method": "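Human HEK-293 cells, which express NAPE-PLD constitutively, incubated with test compound at 50 μM for 4 h. Lipid extracts then prepared, and NAPE and fatty acid ethanolamide levels measured by liquid chromatography-mass spectrometry.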"}, "[8]": {"test": "Solubility in assay buffer", "format": "physicochemical", "settings": "microscopic inspection of assay wells"}}, "note": "Positions count from the first letter of the chain named.", "data": [{"smiles": "O=c1[nH]c(=O)c2cc(S(=O)(=O)Nc3ccc(-c4ccncc4)cc3)ccc2[nH]1", "note": "[Compound 18, 2,4-dioxo-N-[4-(4-pyridyl)phenyl]-1H-quinazoline-6-sulfonamide]", "values": [{"measurement": "Time-course of NAPE-PLD inhibition", "setting": "[1]; 18 at 50 or 100 μM", "result": "rapid"}, {"measurement": "Mechanism of NAPE-PLD inhibition (kinetic analyses)", "setting": "[1]; Michaelis-Menten kinetics, 18 at 50 or 100 μM", "result": "uncompetitive"}, {"measurement": "Reversibility upon dilution of enzyme-inhibitor complex (rapid dilution assay)", "setting": "[1]; preincubated with 100 μM", "result": "readily reversed"}, {"measurement": "IC50", "setting": "Q320A NAPE-PLD mutant", "result": "89.2 ± 2.3", "unit": "µM"}, {"measurement": "IC50", "setting": "Q320S NAPE-PLD", "result": "36.7 ± 1.6", "unit": "µM"}, {"measurement": "Susceptibility of Q158S/Y159S mutant to inhibition", "setting": "[2]", "result": "as susceptible to inhibition by 18 as wild-type NAPE-PLD"}, {"measurement": "Inhibitory effect on carbonic anhydrase (CA) II", "setting": "[3]", "result": "no inhibitory effect"}, {"measurement": "Inhibitory effect on neutral endopeptidase", "setting": "neutral endopeptidase", "result": "no inhibitory effect"}, {"measurement": "Inhibitory effect on angiotensin-converting enzyme (ACE)", "setting": "[4]", "result": "no inhibitory effect"}, {"measurement": "Effect on isofunctional zinc-independent enzyme activities", "setting": "[5]", "result": "did not affect"}, {"measurement": "Effect on human FAAH-1 activity", "setting": "[6]", "result": "did not affect"}, {"measurement": "Effect on human NAAA activity", "setting": "[7]", "result": "did not affect"}, {"measurement": "Endogenous oleoylethanolamide (OEA) levels in HEK-293 cells", "setting": "Human HEK-293 cells", "result": "remained unmodified"}, {"measurement": "Endogenous palmitoylethanolamide (PEA) levels in HEK-293 cells", "setting": "Human HEK-293 cells", "result": "remained unmodified"}, {"measurement": "NAPE levels in HEK-293 cells", "setting": "Human HEK-293 cells", "result": "substantial accumulation"}, {"measurement": "Solubility in assay / aqueous buffer", "setting": "[8]", "result": "adequate solubility"}]}, {"smiles": "O=C(Cc1cccs1)N[C@@H]1C(=O)N2C(C(=O)O)=C(/C=C/c3ccc([N+](=O)[O-])cc3[N+](=O)[O-])CS[C@H]12", "note": "[nitrocefin, reference compound]", "values": [{"measurement": "Inhibition of purified NAPE-PLD (concentration-response, Figure 3a)", "setting": "[1]; identical conditions as 18", "result": "inactive"}]}]}
